≈ marks a conversion by molar mass, not a printed value. Calls of active or inactive are those of the source. The rule behind the calls is not given here.
Experiments:
Macrophomina phaseolina [1] = experiment: Antifungal activity against Macrophomina phaseolina assessed as growth inhibition at 28 degC; type: functional; settings: read-out: ED50 (the source's name)
Method in brief: (§1)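 Poisoned food technique on PDA: compound in acetone added to medium at 1000, 500, 250, 125, 100, 50, 25 and 10 μg/mL (final in medium). Acetone 1 mL serves as the control. A 5 mm mycelial disk from a 2-week-old colony is placed centrally. Plates are incubated at 28 °C until control growth is nearly complete. Colony diameter is measured and %inhibition = (C−T)/C×100, four replicates. ED50 is obtained by probit analysis of Abbott-corrected inhibition.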

Athelia rolfsii = experiment: Antifungal activity against Athelia rolfsii assessed as growth inhibition at 28 degC; type: functional; settings: Agroathelia rolfsii; read-out: ED50 (the source's name); method in brief: as §1
Sclerotinia sclerotiorum [2] = experiment: Antifungal activity against Sclerotinia sclerotiorum assessed as growth inhibition at 28 degC; type: functional; settings: read-out: ED50 (the source's name); method in brief: as §1
Macrophomina phaseolina [3] = experiment: Antifungal activity against Rhizoctonia bataticola assessed as growth inhibition at 28 degC; type: functional; settings: read-out: ED50 (the source's name); method in brief: as §1
Sclerotinia sclerotiorum [4] = experiment: Antifungal activity against Sclerotinia sclerotiorum infected pea plants assessed as healthy plants at 0.364 mL of ai/150cm'3 measured after 21 days; type: functional
Method in brief: (§2)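 S. sclerotiorum inoculum was grown in potato dextrose broth at 27 °C for 7 days, then in water at 20 °C for 3-4 weeks, then homogenized, filtered and sonicated. It was mixed into sieved, autoclaved compost soil and held about 25 °C for 5-7 days. Fungicide was incorporated and soil was bagged 7 days. Pea was transplanted. Symptomless plants were scored at 7, 14 and 21 days (20 plants/treatment, six trials), arcsine-square-root transformed, repeated-measures ANOVA.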

Sclerotinia sclerotiorum [5] = experiment: Antifungal activity against Sclerotinia sclerotiorum infected pea plants assessed as healthy plants at 0.364 mL of ai/150cm'3 measured after 14 days; type: functional; method in brief: as §2
Sclerotinia sclerotiorum [6] = experiment: Antifungal activity against Sclerotinia sclerotiorum infected pea plants assessed as prevention of water soaked spots at 5 % aqueous emulsion measured on day 21; type: functional, organism-based
Method in brief: (§3)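 Greenhouse pea assay: S. sclerotiorum inoculum grown in potato dextrose broth, homogenized and mixed into autoclaved, sieved composted soil, then incubated 5-7 days at ~25 °C. Formulated compound is applied as 1 or 5% aqueous emulsion at 5.0 mL per 150 cm3 soil and held 7 days in sealed bags. Symptoms (water-soaked spots) and symptomless plants are scored 7, 14 and 21 days after transplanting, 20 plants per treatment.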

Sclerotinia sclerotiorum [7] = experiment: Antifungal activity against Sclerotinia sclerotiorum infected pea plants assessed as healthy plants at 1 % aqueous emulsion measured on day 7; type: functional; method in brief: as §3
Sclerotinia sclerotiorum [8] = experiment: Antifungal activity against Sclerotinia sclerotiorum infected pea plants assessed as healthy plants at 5 % aqueous emulsion measured on day 21; type: functional; method in brief: as §3
Sclerotinia sclerotiorum [9] = experiment: Antifungal activity against Sclerotinia sclerotiorum infected pea plants assessed as healthy plants at 1 % aqueous emulsion measured on day 21; type: functional; method in brief: as §3

| SMILES | EC50 (Macrophomina phaseolina [1]) | EC50 (Athelia rolfsii) | EC50 (Sclerotinia sclerotiorum [2]) | EC50 (Macrophomina phaseolina [3]) | Activity (Sclerotinia sclerotiorum [4]) | Activity (Sclerotinia sclerotiorum [5]) | Activity (Sclerotinia sclerotiorum [6]) | Activity (Sclerotinia sclerotiorum [7]) | Activity (Sclerotinia sclerotiorum [8]) | Activity (Sclerotinia sclerotiorum [9]) |
| --- | --- | --- | --- | --- | --- | --- | --- | --- | --- | --- |
| CC1=CCCC(C)(C)C1/C=C/C(C)=N/OCCC(C)C (configuration not stated) | 666 µg/mL (≈ 2400 µM) | 257 µg/mL (≈ 927 µM) | 273 µg/mL (≈ 986 µM) | 723 µg/mL (≈ 2600 µM) |  |  |  |  |  |  |
| COC(=O)Nc1nc2ccccc2[nH]1 [CARBENDAZIM] |  |  |  |  | 75% | 80% |  |  |  |  |
| CCCCCCCCO/N=C(C)\C=C\C1C(C)=CCCC1(C)C (configuration not stated) | 1110 µg/mL (≈ 3470 µM) | 1360 µg/mL (≈ 4250 µM) | 584 µg/mL (≈ 1830 µM) | 1610 µg/mL (≈ 5050 µM) |  |  |  |  |  |  |
| CCCCCCO/N=C(C)/C=C/C1C(C)=CCCC1(C)C (configuration not stated) | 751 µg/mL (≈ 2580 µM) | 573 µg/mL (≈ 1970 µM) | 428 µg/mL (≈ 1470 µM) | 895 µg/mL (≈ 3070 µM) |  |  |  |  |  |  |
| CO/N=C(C)/C=C/C1C(C)=CCCC1(C)C (configuration not stated) | 307 µg/mL (≈ 1380 µM) | 238 µg/mL (≈ 1070 µM) | 442 µg/mL (≈ 2000 µM) | 388 µg/mL (≈ 1750 µM) |  |  |  |  |  |  |
| CCO/N=C(C)\C=C\C1C(C)=CCCC1(C)C (configuration not stated) | 394 µg/mL (≈ 1670 µM) | 415 µg/mL (≈ 1760 µM) | 261 µg/mL (≈ 1110 µM) | 246 µg/mL (≈ 1050 µM) |  |  |  |  |  |  |
| CCCCCCCCCCO/N=C(C)/C=C/C1C(C)=CCCC1(C)C (configuration not stated) | 957 µg/mL (≈ 2750 µM) | 842 µg/mL (≈ 2420 µM) | 681 µg/mL (≈ 1960 µM) | 1940 µg/mL (≈ 5590 µM) |  |  |  |  |  |  |
| CC1=CCCC(C)(C)C1/C=C/C(C)=N\OCCC(C)C (configuration not stated) | 625 µg/mL (≈ 2250 µM) | 367 µg/mL (≈ 1320 µM) | 375 µg/mL (≈ 1350 µM) | 125 µg/mL (≈ 452 µM) |  |  |  |  |  |  |
| CC1=CCCC(C)(C)C1/C=C/C(C)=N\OC(C)C (configuration not stated) | 198 µg/mL (≈ 794 µM) | 129 µg/mL (≈ 517 µM) | 190 µg/mL (≈ 764 µM) | 116 µg/mL (≈ 467 µM) |  |  |  |  |  |  |
| CCCCCO/N=C(C)/C=C/C1C(C)=CCCC1(C)C (configuration not stated) | 94.8 µg/mL (≈ 342 µM) | 43.6 µg/mL (≈ 157 µM) | 32.7 µg/mL (≈ 118 µM) | 39.2 µg/mL (≈ 141 µM) |  |  |  |  |  |  |
| CC1=CCCC(C)(C)C1/C=C/C(C)=N\OCC(C)C (configuration not stated) | 101 µg/mL (≈ 383 µM) | 47.6 µg/mL (≈ 181 µM) | 79 µg/mL (≈ 300 µM) | 58.7 µg/mL (≈ 223 µM) |  |  |  |  |  |  |
| CCO/N=C(C)/C=C/C1C(C)=CCCC1(C)C (configuration not stated) | 732 µg/mL (≈ 3110 µM) | 410 µg/mL (≈ 1740 µM) | 295 µg/mL (≈ 1250 µM) | 393 µg/mL (≈ 1670 µM) |  |  |  |  |  |  |
| CO/N=C(C)\C=C\C1C(C)=CCCC1(C)C (configuration not stated) | 311 µg/mL (≈ 1400 µM) | 259 µg/mL (≈ 1170 µM) | 517 µg/mL (≈ 2340 µM) | 413 µg/mL (≈ 1870 µM) |  |  |  |  |  |  |
| CC1=CCCC(C)(C)C1/C=C/C(C)=N/OC(C)C (configuration not stated) | 126 µg/mL (≈ 505 µM) | 35.5 µg/mL (≈ 142 µM) | 182 µg/mL (≈ 729 µM) | 56.6 µg/mL (≈ 227 µM) |  |  |  |  |  |  |
| CCCCCCO/N=C(C)\C=C\C1C(C)=CCCC1(C)C (configuration not stated) | 963 µg/mL (≈ 3300 µM) | 912 µg/mL (≈ 3130 µM) | 244 µg/mL (≈ 837 µM) | 327 µg/mL (≈ 1120 µM) |  |  |  |  |  |  |
| CCCCCCCO/N=C(C)\C=C\C1C(C)=CCCC1(C)C (configuration not stated) | 1090 µg/mL (≈ 3570 µM) | 956 µg/mL (≈ 3130 µM) | 419 µg/mL (≈ 1370 µM) | 566 µg/mL (≈ 1850 µM) |  |  |  |  |  |  |
| CCCO/N=C(C)/C=C/C1C(C)=CCCC1(C)C (configuration not stated) | 181 µg/mL (≈ 727 µM) | 101 µg/mL (≈ 406 µM) | 257 µg/mL (≈ 1030 µM) | 32.4 µg/mL (≈ 130 µM) |  |  |  |  |  |  |
| CCCCCCCO/N=C(C)/C=C/C1C(C)=CCCC1(C)C (configuration not stated) | 717 µg/mL (≈ 2350 µM) | 975 µg/mL (≈ 3190 µM) | 392 µg/mL (≈ 1280 µM) | 919 µg/mL (≈ 3010 µM) |  |  |  |  |  |  |
| CCCCCO/N=C(C)\C=C\C1C(C)=CCCC1(C)C (configuration not stated) | 31.1 µg/mL (≈ 112 µM) | 41.6 µg/mL (≈ 150 µM) | 21.4 µg/mL (≈ 77.1 µM) | 57.6 µg/mL (≈ 207 µM) |  |  | Active | 65% | >90% | 40% |
| CCCCO/N=C(C)/C=C/C1C(C)=CCCC1(C)C (configuration not stated) | 101 µg/mL (≈ 382 µM) | 113 µg/mL (≈ 430 µM) | 107 µg/mL (≈ 408 µM) | 67.9 µg/mL (≈ 258 µM) |  |  |  |  |  |  |
| CCCCCCCCCCO/N=C(C)\C=C\C1C(C)=CCCC1(C)C (configuration not stated) | 1760 µg/mL (≈ 5060 µM) | 1110 µg/mL (≈ 3190 µM) | 477 µg/mL (≈ 1370 µM) | 2060 µg/mL (≈ 5920 µM) |  |  |  |  |  |  |
| CCCCCCCCO/N=C(C)/C=C/C1C(C)=CCCC1(C)C (configuration not stated) | 824 µg/mL (≈ 2580 µM) | 1040 µg/mL (≈ 3250 µM) | 837 µg/mL (≈ 2620 µM) | 1090 µg/mL (≈ 3430 µM) |  |  |  |  |  |  |
| CCCCO/N=C(C)\C=C\C1C(C)=CCCC1(C)C (configuration not stated) | 174 µg/mL (≈ 660 µM) | 88.9 µg/mL (≈ 337 µM) | 164 µg/mL (≈ 621 µM) | 114 µg/mL (≈ 431 µM) |  |  |  |  |  |  |
| CCCO/N=C(C)\C=C\C1C(C)=CCCC1(C)C (configuration not stated) | 236 µg/mL (≈ 945 µM) | 132 µg/mL (≈ 530 µM) | 220 µg/mL (≈ 881 µM) | 157 µg/mL (≈ 629 µM) |  |  |  |  |  |  |
| CC1=CCCC(C)(C)C1/C=C/C(C)=N/OCC(C)C (configuration not stated) | 103 µg/mL (≈ 391 µM) | 45.2 µg/mL (≈ 172 µM) | 94.1 µg/mL (≈ 357 µM) | 50.6 µg/mL (≈ 192 µM) |  |  |  |  |  |  |

From ChEMBL document CHEMBL3045710, “Antifungal activity of 4'-(2,6,6-Trimethyl-2-cyclohexen-1-yl)-3'-butene-2'-ketoxime N-O-alkyl ethers” (2010)
